Data from ChEMBL document CHEMBL4020823, “Highly Selective, Potent, and Oral mTOR Inhibitor for Treatment of Cancer as Autophagy Inducer” (J Med Chem, 2018).
Calls of active or inactive are those of the source. The rule behind the calls is not given here.

Key:
[1] = system: MCF7; experiment: Growth inhibition of human MCF7 cells after 72 hrs by CCK8 assay; type: functional, cell-based; settings: MCF7, 72 h
Outline: (§1)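 Cells were seeded at 2000–3000 per well and grown 24 h in serum-containing medium. They were then exposed to serially diluted compound for 72 h at 37 °C, 5% CO2. CCK8 reagent was added for 1–4 h and absorbance read at 450 nm. Inhibition = (AC − AS)/(AC − Ab) × 100%. IC50 is the average of at least three independent determinations.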

[2] = system: T47D; experiment: Growth inhibition of human T47D cells after 72 hrs by CCK8 assay; type: functional, cell-based; outline: as §1
[3] = system: MDA-MB-231; experiment: Growth inhibition of human MDA-MB-231 cells after 72 hrs by CCK8 assay; type: functional, cell-based; settings: MDA-MB-231, 72 h; outline: as §1
[4] = system: HeLa; experiment: Growth inhibition of human HeLa cells after 72 hrs by CCK8 assay; type: functional, cell-based; outline: as §1
[5] = system: SiHa; experiment: Growth inhibition of human SiHa cells after 72 hrs by CCK8 assay; type: functional, cell-based; outline: as §1
[6] = system: SK-OV-3; experiment: Growth inhibition of human SKOV3 cells after 72 hrs by CCK8 assay; type: functional, cell-based; settings: SK-OV-3, 72 h; outline: as §1
[7] = system: OVCAR-5; experiment: Growth inhibition of human OVCAR5 cells after 72 hrs by CCK8 assay; type: functional, cell-based; settings: OVCAR-5, 72 h; outline: as §1
[8] = system: NCI-H460; experiment: Growth inhibition of human H460 cells after 72 hrs by CCK8 assay; type: functional, cell-based; settings: NCI-H460, 72 h; outline: as §1
[9] = system: T47D; experiment: Cell cycle arrest in human T47D cells assessed as decrease in S-phase at 0.5 uM after 24 hrs by propidium iodide-staining based flow cytometric analysis; type: functional
Outline: (§2)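 Cells were seeded at 5 × 10^5 cells/mL. At 24 h after plating they were treated with increasing concentrations for 24 h, washed in PBS, and fixed in ice-cold 70% ethanol for at least 24 h. They were stained with propidium iodide plus RNase A for 30 min at 37 °C and analysed by flow cytometry for phase distribution.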

[10] = system: T47D; experiment: Cell cycle arrest in human T47D cells assessed as accumulation at G0/G1 phase at 0.5 uM after 24 hrs by propidium iodide-staining based flow cytometric analysis; type: functional; outline: as §2
[11] = system: MCF7; experiment: Cell cycle arrest in human MCF7 cells assessed as decrease in S-phase at 0.5 uM after 24 hrs by propidium iodide-staining based flow cytometric analysis; type: functional; outline: as §2
[12] = system: MCF7; experiment: Cell cycle arrest in human MCF7 cells assessed as accumulation at G0/G1 phase at 0.5 uM after 24 hrs by propidium iodide-staining based flow cytometric analysis; type: functional; outline: as §2
[13] = system: MDA-MB-231; experiment: Cell cycle arrest in human MDA-MB-231 cells assessed as decrease in S-phase at 0.5 uM after 24 hrs by propidium iodide-staining based flow cytometric analysis; type: functional; outline: as §2
[14] = system: MDA-MB-231; experiment: Cell cycle arrest in human MDA-MB-231 cells assessed as accumulation at G0/G1 phase at 0.5 uM after 24 hrs by propidium iodide-staining based flow cytometric analysis; type: functional; outline: as §2
[15] = system: SiHa; experiment: Cell cycle arrest in human SiHa cells assessed as decrease in S-phase at 0.5 uM after 24 hrs by propidium iodide-staining based flow cytometric analysis; type: functional; outline: as §2
[16] = system: SiHa; experiment: Cell cycle arrest in human SiHa cells assessed as accumulation at G0/G1 phase at 0.5 uM after 24 hrs by propidium iodide-staining based flow cytometric analysis; type: functional; outline: as §2
[17] = system: HeLa; experiment: Cell cycle arrest in human HeLa cells assessed as decrease in S-phase at 1 uM after 24 hrs by propidium iodide-staining based flow cytometric analysis; type: functional; outline: as §2
[18] = system: HeLa; experiment: Cell cycle arrest in human HeLa cells assessed as accumulation at G0/G1 phase at 1 uM after 24 hrs by propidium iodide-staining based flow cytometric analysis; type: functional; outline: as §2
[19] = system: T47D; experiment: Induction of autophagy in human T47D cells assessed as increase in LC3-2 level at 0.5 uM after 48 hrs by Western blot analysis; type: functional, cell-based
Outline: (§3)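 Cells treated with test agents at several concentrations for 2 days (48 h). LC3B-II detected by Western blot on lysates, with β-actin as internal control. Membranes blocked in 5% skim milk, primary antibodies at 4 °C overnight, peroxidase-conjugated anti-mouse or anti-rabbit IgG secondary, ECL detection.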

[20] = system: MCF7; experiment: Induction of autophagy in human MCF7 cells assessed as increase in LC3-2 level at 0.5 uM after 48 hrs by Western blot analysis; type: functional, cell-based; outline: as §3
[21] = system: MDA-MB-231; experiment: Induction of autophagy in human MDA-MB-231 cells assessed as increase in LC3-2 level at 0.5 uM after 48 hrs by Western blot analysis; type: functional, cell-based; outline: as §3
[22] = system: SiHa; experiment: Induction of autophagy in human SiHa cells assessed as increase in LC3-2 level at 1 uM after 48 hrs by Western blot analysis; type: functional, cell-based; outline: as §3
[23] = system: HeLa; experiment: Induction of autophagy in human HeLa cells assessed as increase in LC3-2 level at 2 uM after 48 hrs by Western blot analysis; type: functional, cell-based
Outline: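 Cells were treated for 48 h (2 days) with varying concentrations. Whole-cell lysates were immunoblotted for LC3B-II with β-actin as the internal control. Membranes were blocked in 5% skim milk, incubated with primary antibody overnight at 4 °C, then with peroxidase-conjugated secondary, and developed by ECL.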

[24] = system: T47D; experiment: Induction of autophagy in human T47D cells assessed as increase in LC3-2 puncta level at 0.5 uM after 48 hrs by immunofluorescence staining based microscopic analysis; type: functional, cell-based
Outline: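 Cells seeded on glass coverslips in complete 1640 or DMEM and incubated with inhibitors at different concentrations for 48 h. Fixed in 4% paraformaldehyde, permeabilized with 0.15% Triton X-100, blocked in 4% BSA/PBS for 1 h at room temperature. Anti-LC3B (1:200) overnight, then FITC-conjugated secondary, DAPI nuclear stain. LC3B-II puncta viewed by fluorescence microscopy.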

[25] = system: T47D; experiment: Antitumor activity against human T47D cells xenografted in BALB/c nude mouse assessed as decrease in tumor growth at 60 mg/kg, po administered via gavage after 3 weeks relative to control; type: functional; settings: 504 h, read-out: TGI
[26] = system: T47D; experiment: Antitumor activity against human T47D cells xenografted in BALB/c nude mouse assessed as tumor weight at 60 mg/kg, po administered via gavage after 3 weeks (reference value: 1.23 g); type: functional

SMILES: CO[C@H]1C[C@@H]2CC[C@@H](C)[C@@](O)(O2)C(=O)C(=O)N2CCCC[C@H]2C(=O)O[C@H]([C@H](C)C[C@@H]2CC[C@@H](O)[C@H](OC)C2)CC(=O)[C@H](C)/C=C(\C)[C@@H](O)[C@@H](OC)C(=O)[C@H](C)C[C@H](C)/C=C/C=C/C=C/1C [SIROLIMUS]
- IC50 [1]: 4.98 µM
- IC50 [2]: 1.58 µM
- IC50 [3]: > 10 µM
- IC50 [4]: > 10 µM
- IC50 [5]: 1.76 µM
- IC50 [6]: > 10 µM
- IC50 [7]: > 10 µM
- IC50 [8]: > 10 µM
- Activity [9]: Active
- Activity [10]: Active
- Activity [11]: Active
- Activity [12]: Active
- Activity [13]: Active
- Activity [14]: Active
- Activity [15]: Active
- Activity [16]: Active
- Activity [17]: Active
- Activity [18]: Active
- Activity [19]: Active
- Activity [20]: Active
- Activity [21]: Active
- Activity [22]: Active
- Activity [23]: Active
- Activity [24]: Dose-dependent effect
- inhibition in vivo at 60 mg/kg [25]: 72.4%
- Activity [26]: 0.36 g
